Measurements reported in ChEMBL document CHEMBL3992564, “Design and synthesis of novel, potent and selective hypoxanthine analogs as adenosine A1 receptor antagonists and their biological evaluation” (Bioorg Med Chem, 2017).
In brackets after ≈: the same amount, converted by molar mass.

Key:
[1] = Metabolic stability in rat liver microsomes assessed as parent compound remaining measured after 30 mins in presence of NADPH; type: ADME, microsome; conditions: read-out: Stability
[2] = target: T1, Adenosine receptor A3 (Homo sapiens) (UniProt P0DMS8); test: Displacement of [3H]HEMADO from human adenosine A3 receptor expressed in HEK293 cell membranes at 1 uM after 90 mins relative to control
T1 sequence (whole entry): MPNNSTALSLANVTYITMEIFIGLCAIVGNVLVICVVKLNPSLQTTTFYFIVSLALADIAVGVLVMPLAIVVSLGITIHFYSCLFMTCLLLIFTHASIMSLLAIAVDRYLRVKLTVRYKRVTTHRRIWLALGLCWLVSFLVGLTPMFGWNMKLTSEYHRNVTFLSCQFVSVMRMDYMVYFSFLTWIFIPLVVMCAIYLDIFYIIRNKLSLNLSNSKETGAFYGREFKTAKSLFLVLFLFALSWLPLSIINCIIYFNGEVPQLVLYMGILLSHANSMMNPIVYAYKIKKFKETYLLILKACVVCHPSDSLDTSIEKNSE
Procedure, shortened: (§1)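 Membranes from HEK-293 cells stably transfected with human receptor, pre-treated with adenosine deaminase. Radioligands: 1 nM [3H]DPCPX (A1), 1 nM [3H]ZM241385 (A2A), 1.6 nM [3H]MRS-1754 (A2B), 2 nM [3H]HEMADO (A3). Buffers: Tris pH 7.4 (A1, A2A, A3) or pH 6.5 (A2B), with ADA. Incubated 90 min at room temperature, then filtered. Nonspecific binding defined with 100 µM NECA. Ki from 8 concentrations run in triplicate.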

[3] = target: T2, Adenosine receptor A2b (Homo sapiens) (UniProt P29275); test: Displacement of [3H]MRS-1754 from human adenosine A2B receptor expressed in HEK293 cell membranes at 1 uM after 90 mins relative to control; procedure, shortened: as §1
T2 sequence (whole entry): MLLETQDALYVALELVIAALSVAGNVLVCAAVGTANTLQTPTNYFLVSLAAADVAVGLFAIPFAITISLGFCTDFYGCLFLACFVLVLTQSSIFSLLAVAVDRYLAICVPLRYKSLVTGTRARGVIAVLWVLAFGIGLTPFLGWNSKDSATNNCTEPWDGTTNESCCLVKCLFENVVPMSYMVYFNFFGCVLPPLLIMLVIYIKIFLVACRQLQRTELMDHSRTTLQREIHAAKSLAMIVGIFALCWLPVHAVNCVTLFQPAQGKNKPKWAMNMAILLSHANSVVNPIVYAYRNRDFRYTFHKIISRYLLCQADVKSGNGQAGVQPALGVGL

[4] = target: T3, Adenosine receptor A1 (Homo sapiens, UniProt P30542); test: Displacement of [3H]DPCPX from human adenosine A1 receptor expressed in HEK293 cell membranes after 90 mins
T3 sequence (P30542 whole entry): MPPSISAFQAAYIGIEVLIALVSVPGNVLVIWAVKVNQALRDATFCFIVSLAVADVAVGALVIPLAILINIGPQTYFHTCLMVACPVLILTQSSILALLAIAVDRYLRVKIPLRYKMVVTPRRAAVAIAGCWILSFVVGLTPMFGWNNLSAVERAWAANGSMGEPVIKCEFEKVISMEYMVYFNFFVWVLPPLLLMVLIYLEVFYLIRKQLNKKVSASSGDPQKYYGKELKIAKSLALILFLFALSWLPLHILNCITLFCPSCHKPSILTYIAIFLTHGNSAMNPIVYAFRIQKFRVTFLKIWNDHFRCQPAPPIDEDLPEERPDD

[5] = Elimination half life in Wistar rat at 3 mg/kg, iv by LC-Ms/MS analysis; type: ADME, organism-based; conditions: in vivo, read-out: beta t1/2 (converted)
Procedure, shortened: (§2)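 Male Wistar rats (230 ± 15 g), fasted overnight with water available. IV dose of 3 mg/kg given by tail vein as a solution (0.6 mg/mL, 5 mL/kg). PO dose of 5 mg/kg given by gavage as a suspension. Blood was collected into K2EDTA at 0.008 (IV only) to 24 h and plasma was spun off. Samples were precipitated with acetonitrile and run on LC/MS/MS. Parameters came from non-compartmental analysis of individual animals, mean of n = 4.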

[6] = target: T2, Adenosine receptor A2b (Homo sapiens); test: Antagonist activity at human adenosine A2B receptor expressed in HEK293 cells assessed as reduction in NECA-induced increase in cAMP level at 1 uM preincubated for 15 mins followed by NECA addition measured after 15 mins by HTRF assay relative to control; type: functional, cell-based
Procedure, shortened: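 Overnight HEK-A1 or HEK-A2B cultures were treated with 1 U/mL ADA for 90 min at 37°C. Compound was added for 15 min, then agonist for 15 min (1 nM CPA for A1; 70 nM NECA for A2B) at room temperature in incomplete DMEM with ADA. Rolipram (20 µM) was included for A1 only. cAMP was read by HTRF.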

[7] = target: CYP2D6 (Homo sapiens, UniProt P10635); test: Inhibition of CYP2D6 (unknown origin) at 5 uM relative to control; type: ADME
Sequence of CYP2D6 (P10635 whole entry): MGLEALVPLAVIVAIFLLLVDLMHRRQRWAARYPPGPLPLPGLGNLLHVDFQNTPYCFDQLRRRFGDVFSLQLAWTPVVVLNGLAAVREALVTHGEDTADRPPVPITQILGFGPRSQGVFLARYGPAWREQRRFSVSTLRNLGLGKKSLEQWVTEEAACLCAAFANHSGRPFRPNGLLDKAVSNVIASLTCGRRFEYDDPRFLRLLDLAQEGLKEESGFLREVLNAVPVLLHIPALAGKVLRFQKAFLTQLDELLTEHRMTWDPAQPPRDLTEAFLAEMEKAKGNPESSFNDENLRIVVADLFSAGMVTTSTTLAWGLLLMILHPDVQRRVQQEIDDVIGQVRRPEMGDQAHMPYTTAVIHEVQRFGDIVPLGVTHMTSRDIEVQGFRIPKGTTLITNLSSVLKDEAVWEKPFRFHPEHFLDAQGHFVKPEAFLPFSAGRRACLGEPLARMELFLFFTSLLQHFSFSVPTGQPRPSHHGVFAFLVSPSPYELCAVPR

[8] = target: T3, Adenosine receptor A1; test: Antagonist activity at human adenosine A1 receptor expressed in HEK293 cells assessed as reduction in CPA-mediated inhibition of forskolin-stimulated cAMP level preincubated for 15 mins followed by CPA treatment for 15 mins and subsequent addition of forskolin measured after 30 mins by HTRF assay; type: functional, cell-based
[9] = Volume of distribution at steady state in Wistar rat at 3 mg/kg, iv by LC-Ms/MS analysis; type: ADME, organism-based; conditions: in vivo, read-out: Vdss
Procedure, shortened: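 Male Wistar rats (230 ± 15 g), fasted overnight with water available. IV dosing at 3 mg/kg by tail vein as solution (0.6 mg/mL, 5 mL/kg). PO dosing at 5 mg/kg by oral gavage. Serial blood sampling into K2EDTA from 0.008 (IV only) to 24 h. Plasma precipitated with acetonitrile containing internal standard and analysed by LC/MS/MS. Non-compartmental parameters calculated per animal; values are means of n = 4.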

[10] = target: CYP3A4 (Homo sapiens, UniProt P08684); test: Inhibition of CYP3A4 (unknown origin) at 5 uM relative to control; type: ADME
Sequence of CYP3A4 (P08684 whole entry): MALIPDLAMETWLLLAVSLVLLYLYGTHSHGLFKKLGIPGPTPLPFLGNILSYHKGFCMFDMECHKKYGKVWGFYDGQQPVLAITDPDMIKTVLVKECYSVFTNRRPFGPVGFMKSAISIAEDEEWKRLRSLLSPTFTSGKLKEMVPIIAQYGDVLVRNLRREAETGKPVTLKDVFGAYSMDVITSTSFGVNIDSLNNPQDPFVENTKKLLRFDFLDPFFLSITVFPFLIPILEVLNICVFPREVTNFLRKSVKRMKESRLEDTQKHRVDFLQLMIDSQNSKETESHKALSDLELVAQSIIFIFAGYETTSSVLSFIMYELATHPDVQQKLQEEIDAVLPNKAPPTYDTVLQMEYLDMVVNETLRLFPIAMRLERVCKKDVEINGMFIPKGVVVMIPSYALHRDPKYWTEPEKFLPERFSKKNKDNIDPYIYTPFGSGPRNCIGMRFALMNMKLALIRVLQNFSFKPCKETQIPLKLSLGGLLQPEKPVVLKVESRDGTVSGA

[11] = system: Liver; test: Metabolic stability in human liver microsomes assessed as metabolic rate measured after 30 mins in presence of NADPH; type: ADME, microsome; conditions: 0.5 h
[12] = Drug metabolism assessed as N-oxidation by metabolic soft spot analysis; type: physicochemical
[13] = Protein binding in rat plasma at 5 uM; type: ADME, cell-free; conditions: read-out: PPB (converted)
[14] = Thermodynamic solubility of the compound in pH 7.4 solution; type: physicochemical; conditions: read-out: Therm_solubility
[15] = Drug metabolism assessed as hydroxylation at C-8 cyclopentyl by metabolic soft spot analysis; type: physicochemical
[16] = target: CYP2C9 (Homo sapiens, UniProt P11712); test: Inhibition of CYP2C9 (unknown origin) at 5 uM relative to control; type: ADME
Sequence of CYP2C9 (P11712 whole entry): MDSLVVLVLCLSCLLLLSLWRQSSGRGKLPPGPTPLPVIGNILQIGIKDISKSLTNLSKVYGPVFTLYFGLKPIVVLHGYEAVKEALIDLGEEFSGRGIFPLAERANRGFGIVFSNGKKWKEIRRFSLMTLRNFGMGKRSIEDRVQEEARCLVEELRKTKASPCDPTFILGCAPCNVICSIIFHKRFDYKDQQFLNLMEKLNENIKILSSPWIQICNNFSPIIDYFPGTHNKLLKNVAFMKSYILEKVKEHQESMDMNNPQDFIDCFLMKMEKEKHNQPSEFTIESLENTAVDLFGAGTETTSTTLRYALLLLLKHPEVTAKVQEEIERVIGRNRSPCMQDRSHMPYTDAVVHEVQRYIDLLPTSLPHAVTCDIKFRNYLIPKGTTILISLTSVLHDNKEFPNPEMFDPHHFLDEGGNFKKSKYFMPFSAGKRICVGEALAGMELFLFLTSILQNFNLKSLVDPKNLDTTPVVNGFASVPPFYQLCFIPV

[17] = Metabolic stability in human liver microsomes assessed as parent compound remaining measured after 30 mins in presence of NADPH; type: ADME, microsome; conditions: read-out: Stability
[18] = target: T4, CYP1A2 (Homo sapiens, UniProt P05177); test: Inhibition of CYP1A2 (unknown origin) at 5 uM relative to control; type: ADME
T4 sequence (P05177 whole entry): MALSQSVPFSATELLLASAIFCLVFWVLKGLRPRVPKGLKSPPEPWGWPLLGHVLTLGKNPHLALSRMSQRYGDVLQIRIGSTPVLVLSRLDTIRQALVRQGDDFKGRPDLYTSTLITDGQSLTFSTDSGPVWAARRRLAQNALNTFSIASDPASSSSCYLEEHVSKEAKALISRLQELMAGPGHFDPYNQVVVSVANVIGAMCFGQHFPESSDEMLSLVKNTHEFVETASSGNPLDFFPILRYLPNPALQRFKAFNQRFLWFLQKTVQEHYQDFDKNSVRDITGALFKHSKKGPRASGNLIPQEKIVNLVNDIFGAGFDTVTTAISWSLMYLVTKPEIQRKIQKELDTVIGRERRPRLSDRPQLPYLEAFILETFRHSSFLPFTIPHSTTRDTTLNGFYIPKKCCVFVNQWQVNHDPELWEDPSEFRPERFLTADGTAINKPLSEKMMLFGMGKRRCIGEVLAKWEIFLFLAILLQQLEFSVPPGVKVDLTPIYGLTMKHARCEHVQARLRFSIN

[19] = target: Adenosine receptor A2a (Homo sapiens, UniProt P29274); test: Displacement of [3H]ZM241385 from human adenosine A2A receptor expressed in HEK293 cell membranes at 1 uM after 90 mins relative to control; procedure, shortened: as §1
Sequence of Adenosine receptor A2a (P29274 whole entry): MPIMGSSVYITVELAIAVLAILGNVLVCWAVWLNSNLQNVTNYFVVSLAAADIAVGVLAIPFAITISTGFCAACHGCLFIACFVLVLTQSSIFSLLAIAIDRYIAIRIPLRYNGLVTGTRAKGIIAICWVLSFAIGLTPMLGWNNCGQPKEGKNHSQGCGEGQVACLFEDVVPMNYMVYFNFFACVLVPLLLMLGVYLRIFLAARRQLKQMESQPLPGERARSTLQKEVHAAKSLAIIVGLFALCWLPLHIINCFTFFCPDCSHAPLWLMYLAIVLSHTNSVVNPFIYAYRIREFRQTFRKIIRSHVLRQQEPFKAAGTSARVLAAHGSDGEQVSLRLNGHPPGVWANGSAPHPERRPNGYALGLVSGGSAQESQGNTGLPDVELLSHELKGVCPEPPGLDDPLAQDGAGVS

[20] = target: CYP2C19 (Homo sapiens, UniProt P33261); test: Inhibition of CYP2C19 (unknown origin) at 5 uM relative to control; type: ADME
Sequence of CYP2C19 (P33261 whole entry): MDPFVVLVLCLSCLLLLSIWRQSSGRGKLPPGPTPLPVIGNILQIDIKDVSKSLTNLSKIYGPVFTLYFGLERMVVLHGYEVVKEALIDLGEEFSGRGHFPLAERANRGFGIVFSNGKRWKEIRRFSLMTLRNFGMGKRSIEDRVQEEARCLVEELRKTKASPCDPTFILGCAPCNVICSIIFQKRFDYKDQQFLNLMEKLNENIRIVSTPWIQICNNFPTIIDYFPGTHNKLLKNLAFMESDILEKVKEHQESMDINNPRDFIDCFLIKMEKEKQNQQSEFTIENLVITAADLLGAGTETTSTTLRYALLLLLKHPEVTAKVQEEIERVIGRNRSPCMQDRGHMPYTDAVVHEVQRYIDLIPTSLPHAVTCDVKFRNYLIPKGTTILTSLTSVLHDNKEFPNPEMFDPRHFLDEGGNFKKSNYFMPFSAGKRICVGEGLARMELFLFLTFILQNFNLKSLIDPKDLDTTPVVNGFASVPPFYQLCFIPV

[21] = Thermodynamic solubility of the compound in pH 4 solution; type: physicochemical; conditions: read-out: Therm_solubility
[22] = AUC (0 to t) in Wistar rat at 3 mg/kg, iv by LC-Ms/MS analysis; type: ADME, organism-based; conditions: in vivo; procedure, shortened: as §2
[23] = system: Liver; test: Metabolic stability in rat liver microsomes assessed as metabolic rate measured after 30 mins in presence of NADPH; type: ADME, microsome; conditions: 0.5 h
[24] = Clearance in Wistar rat at 3 mg/kg, iv by LC-Ms/MS analysis; type: ADME, organism-based; conditions: in vivo; procedure, shortened: as §2
[25] = Thermodynamic solubility of the compound in pH 2 solution; type: physicochemical; conditions: read-out: Therm_solubility

- remaining at 0.5 h [1]: 68%
- inhibition [2]: 37%
- inhibition [3]: 35 to 41%
- Ki [4]: 0.057 µM
- half-life [5]: 18 min
- inhibition [6]: 6%
- inhibition at 5 µM [7]: 0%
- Ki [8]: 0.0096 µM
- Vd [9]: 0.8 L/kg
- inhibition at 5 µM [10]: 0%
- Drug metabolism [11]: 0.12 nmol/min/mg
- Drug metabolism [12]: Metabolite_Detected
- fraction unbound at 5 µM [13]: 0.2
- solubility thermodynamic [14]: 182 µM (≈ 63.1 µg/mL)
- Drug metabolism [15]: Metabolite_Detected
- inhibition at 5 µM [16]: 4%
- remaining at 0.5 h [17]: 60%
- inhibition at 5 µM [18]: 5%
- inhibition [19]: 0%
- inhibition at 5 µM [20]: 3%
- solubility thermodynamic [21]: 276 µM (≈ 95.6 µg/mL)
- AUC(0-t) [22]: 3 µM·h
- Drug metabolism [23]: 0.1 nmol/min/mg
- clearance [24]: 48 mL/min/kg
- solubility thermodynamic [25]: 2590 µM (≈ 897 µg/mL)
SMILES: CCCn1c(OC2CCC(O)C2)nc2nc(C3CCCC3)[nH]c2c1=O (stereo not given)
